Source: ChEMBL document CHEMBL5344432, “Identification of a Dual Autophagy and REV-ERB Inhibitor with in Vivo Anticancer Efficacy” (J Med Chem, 2024)
Activity calls are given as the source filed them. No cut-off for these calls is given here.

Tests used:
[1] = Volume of distribution in CD1 mouse at 10 mg/kg, ip measured upto 24 hrs; type: ADME, organism-based; conditions: in vivo
In short: (§1)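 Female CD1 mice given a single 10 mg/kg ip dose. Plasma concentration–time profile analyzed by noncompartmental analysis for half-life and volume of distribution. A two-compartment model was also fitted.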

[2] = Tolerability in CD1 mouse assessed as reduction in body weight at 138 micromol/kg, ip measured after 2 days; type: toxicity, organism-based; conditions: in vivo, 48 h, dose 138 µmol/kg, time 2 day
In short: (§2)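 Body weight tracked in female CD1 mice under three regimens: 138 μmol/kg (62 mg/kg) ip daily, assessed after 2 days; 138 μmol/kg every other day over 8 days; 69 μmol/kg (31 mg/kg) daily over 8 days.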

[3] = Metabolic stability in dog liver microsomes assessed as half life preincubated for 15 mins followed by NADPH addition and measured after 1 to 2 hrs by LC-MS/MS analysis; type: ADME, Canis lupus familiaris, Microsome; conditions: liver microsomes, time 75-135 min
In short: (§3)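 Microsomal stability assessed in mouse, human, rat or dog liver microsomes with NADPH cofactor. Half-life and percent parent remaining at 60 and 120 min reported. Mean of at least two independent experiments, each in two technical replicates.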

[4] = Tolerability in CD1 mouse assessed as reduction in body weight at 69 micromol/kg, ip administered every daily for 8 days; type: toxicity, organism-based; conditions: in vivo, 192 h, dose 69 µmol/kg, time 8 day; in short: as §2
Capan-2 = assay: Cytotoxicity against human Capan-2 cells; type: functional
In short: (§4)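 Human cancer lines (A375, MDA-MB-231, OMM-1, UPMM-2, CAPAN-2, HepG2, HT-29, HCT116) treated up to 30 μM. CC50 derived from concentration–response viability plots. Mean ± SEM, n ≥ 6. Two-tailed unpaired t test used between compounds.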

A-375 [5] = assay: Antitumor activity against human A-375 cells xenografted in NMRI-Foxn1nu mouse assessed as reduction in tumor weight at 30 mg/kg, ip administered as 3 days on and 2 days off schedule and measured after 15 days; type: functional; set-up: scale not given: the % may be the effect or the level left; conditions: time 15 day
In short: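 Female NMRI-Foxn1nu mice with subcutaneous A375 flank tumors, grouped by matched tumor volume. Dosing: 30 mg/kg ip or saline, 3 days daily then 2 days off. Tumors measured by digital caliper until day 15. Excised tumors then sized as (W × D × L)/2 and weighed. n = 8; Mann–Whitney two-tailed test for the excised endpoints.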

A-375 [6] = assay: Antitumor activity against human A-375 cells xenografted in NMRI-Foxn1nu mouse assessed as effect on autophagy by measuring increase in GFP-LC3-II expression at 30 mg/kg, ip administered for 2 days by immunoblotting analysis; type: functional, organism-based; conditions: time 2.0 day
In short: (§5)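 Female NMRI-Foxn1nu mice bearing flank subcutaneous xenografts of GFP-LC3 reporter A375 cells, matched for tumor size, given 30 mg/kg ip or saline for 2 days. Euthanized 48 h after first injection. Tumor lysates immunoblotted with anti-LC3B for GFP-LC3-I and GFP-LC3-II. n = 3; unpaired two-tailed t test versus saline.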

A-375 [7] = assay: Antitumor activity against human A-375 cells xenografted in NMRI-Foxn1nu mouse assessed as effect on autophagy by measuring increase in LC3-II/LC3-I ratio expression at 30 mg/kg, ip administered for 2 days by immunoblotting analysis; type: functional, organism-based; conditions: time 2.0 day; in short: as §5
[8] = Metabolic stability in mouse liver microsomes assessed as half life preincubated for 15 mins followed by NADPH addition and measured after 1 to 2 hrs by LC-MS/MS analysis; type: ADME, Microsome; conditions: liver microsomes, time 75-135 min; in short: as §3
HT-29 = assay: Cytotoxicity against human HT-29 cells; type: functional; in short: as §4
[9] = Inhibition of REV-ERBbeta (unknown origin) transcription expressed in HEK293 cells incubated for 24 hrs by gaussia luciferase based assay; type: cell-based; conditions: Homo sapiens, HEK293, 24 h
In short: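 HEK-293 cells cotransfected with REV-ERBβ and a luciferase reporter driven by two repeats of a REV-ERB response element (RevRE) consensus, then treated across a concentration range. Luciferase activity is expressed as fold of DMSO vehicle, mean ± SEM, n = 6, and EC50 is taken from the concentration-response curve. A parallel reporter carrying a mutated RevRE served as a specificity control.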

[10] = Cytotoxicity against HMECs; type: toxicity, cell-based, HMEC; conditions: human, HMEC cells
In short: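 BT-474 breast cancer cells and nontumorigenic HMECs treated 48 h with concentrations up to 30 μM. CC50 derived from concentration–response viability plots. Values >30 μM assigned when viability fell by less than 50% of vehicle at 30 μM. Mean ± SEM, n ≥ 3.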

BT-474 = assay: Inhibition of REV-ERBbeta in REV-ERBbeta knockout human BT-474 cells assessed as induction of BMAL1 expression at 5 uM after 24 hrs by qRT-PCR analysis; type: cell-based
[11] = Cmax in CD1 mouse at 10 mg/kg, ip measured upto 24 hrs; type: ADME, organism-based; set-up: dose 10 mg/kg, time < 24 hrs, route ip; conditions: in vivo; in short: as §1
[12] = Tolerability in CD1 mouse assessed as change in water intake at 69 micromol/kg, ip administered as 3 days on and 2 days off schedule and measured after 15 days; type: toxicity, organism-based; conditions: in vivo, dose 69 µmol/kg
In short: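 Female CD1 mice given 69 μmol/kg (31 mg/kg) ip, 3 days daily then 2 days off, or saline. Body weight, food intake and water intake monitored daily for 15 days. Weight expressed relative to the day before treatment (100%). Mean ± SEM, n = 3.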

[13] = Half life in CD1 mouse at 10 mg/kg, ip measured upto 24 hrs; type: ADME, organism-based; conditions: in vivo; in short: as §1
[14] = Metabolic stability in human liver microsomes assessed as parent compound remaining preincubated for 15 mins followed by NADPH addition and measured after 1 hr by LC-MS/MS analysis; type: ADME, Microsome; conditions: time 75 min, read-out: Stability; in short: as §3
A-375 [15] = assay: Cytotoxicity against human A-375 cells; type: functional; in short: as §4
HCT-116 = assay: Cytotoxicity against human HCT-116 cells; type: functional; in short: as §4
[16] = Toxicity in NMRI-Foxn1nu mouse xenografted with human A-375 cells assessed as reduction in body weight at 30 mg/kg, ip administered as 3 days on and 2 days off schedule and measured after 15 days; type: organism-based; conditions: in vivo, 360 h, time 15 day
In short: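 A375 xenograft-bearing female NMRI-Foxn1nu mice received 30 mg/kg ip or saline on a 3-days-on/2-days-off schedule. Body weight recorded daily to day 15, expressed relative to weight on the day before treatment (set to 100%). n = 8.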

A375 (human) = assay: Inhibition of autophagy in human A375 cells expressing EGFP-LC3B assessed as increase in LC3-II protein level at 2.5 uM after 24 hrs by immunoblotting analysis
[17] = Tolerability in CD1 mouse assessed as reduction in body weight at 138 micromol/kg, ip administered every other day for 8 days; type: toxicity, organism-based; conditions: in vivo, 192 h, dose 138 µmol/kg, time 8 day; in short: as §2

Structure (SMILES): Fc1ccc(C2(NCc3ccc(F)c(CC4CCNCC4)c3)CCCC2)cc1
- Vd [1]: 106.07 L/kg
- Activity [2]: Toxic
- half-life [3]: > 60 min
- Activity [4]: Toxic
- CC50 (Capan-2): 6.86 µM
- Activity (A-375 [5]): 56%
- Activity (A-375 [6]): Active
- Activity (A-375 [7]): Active
- half-life [8]: > 120 min
- CC50 (HT-29): 4.74 µM
- EC50 [9]: 3.61 µM
- CC50 [10]: > 30 µM
- inhibition (BT-474): inactive
- Cmax [11]: 280.23 µg/L
- Activity [12]: Non-Toxic
- t1/2 [13]: 9.67 h
- remaining at 1 h [14]: 81%
- CC50 (A-375 [15]): 2560 nM
- CC50 (HCT-116): 4.56 µM
- Activity [16]: Non-Toxic
- inhibition (A375 (human)): Active
- Activity [17]: Toxic
